A short description of assay [1]: Inhibition of Dengue virus recombinant […] RNA dependent RNA polymerase using […] by SPA. An outline of the steps: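 Purified recombinant dengue 2 NS5 polymerase at 50 nM, preincubated 1 h at room temperature with compound over a range of concentrations and annealed poly(C)/biotin-oligo G template. Buffer: 50 mM Tris-HCl pH 7.0, 10 mM KCl, 2 mM MgCl2, 2 mM MnCl2, 1 mM β-mercaptoethanol, 0.05% CHAPS. Stopped with EDTA and streptavidin SPA beads, then scintillation counting. Duplicates, average of at least two experiments.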

A short description of assay [2]: Inhibition of HCV RNA dependent RNA polymerase. Set-up: species or system Hepacivirus hominis.
Assay [3] addresses T1, DNA polymerase alpha catalytic subunit (Homo sapiens, UniProt P09884).
T1 sequence (P09884 whole entry): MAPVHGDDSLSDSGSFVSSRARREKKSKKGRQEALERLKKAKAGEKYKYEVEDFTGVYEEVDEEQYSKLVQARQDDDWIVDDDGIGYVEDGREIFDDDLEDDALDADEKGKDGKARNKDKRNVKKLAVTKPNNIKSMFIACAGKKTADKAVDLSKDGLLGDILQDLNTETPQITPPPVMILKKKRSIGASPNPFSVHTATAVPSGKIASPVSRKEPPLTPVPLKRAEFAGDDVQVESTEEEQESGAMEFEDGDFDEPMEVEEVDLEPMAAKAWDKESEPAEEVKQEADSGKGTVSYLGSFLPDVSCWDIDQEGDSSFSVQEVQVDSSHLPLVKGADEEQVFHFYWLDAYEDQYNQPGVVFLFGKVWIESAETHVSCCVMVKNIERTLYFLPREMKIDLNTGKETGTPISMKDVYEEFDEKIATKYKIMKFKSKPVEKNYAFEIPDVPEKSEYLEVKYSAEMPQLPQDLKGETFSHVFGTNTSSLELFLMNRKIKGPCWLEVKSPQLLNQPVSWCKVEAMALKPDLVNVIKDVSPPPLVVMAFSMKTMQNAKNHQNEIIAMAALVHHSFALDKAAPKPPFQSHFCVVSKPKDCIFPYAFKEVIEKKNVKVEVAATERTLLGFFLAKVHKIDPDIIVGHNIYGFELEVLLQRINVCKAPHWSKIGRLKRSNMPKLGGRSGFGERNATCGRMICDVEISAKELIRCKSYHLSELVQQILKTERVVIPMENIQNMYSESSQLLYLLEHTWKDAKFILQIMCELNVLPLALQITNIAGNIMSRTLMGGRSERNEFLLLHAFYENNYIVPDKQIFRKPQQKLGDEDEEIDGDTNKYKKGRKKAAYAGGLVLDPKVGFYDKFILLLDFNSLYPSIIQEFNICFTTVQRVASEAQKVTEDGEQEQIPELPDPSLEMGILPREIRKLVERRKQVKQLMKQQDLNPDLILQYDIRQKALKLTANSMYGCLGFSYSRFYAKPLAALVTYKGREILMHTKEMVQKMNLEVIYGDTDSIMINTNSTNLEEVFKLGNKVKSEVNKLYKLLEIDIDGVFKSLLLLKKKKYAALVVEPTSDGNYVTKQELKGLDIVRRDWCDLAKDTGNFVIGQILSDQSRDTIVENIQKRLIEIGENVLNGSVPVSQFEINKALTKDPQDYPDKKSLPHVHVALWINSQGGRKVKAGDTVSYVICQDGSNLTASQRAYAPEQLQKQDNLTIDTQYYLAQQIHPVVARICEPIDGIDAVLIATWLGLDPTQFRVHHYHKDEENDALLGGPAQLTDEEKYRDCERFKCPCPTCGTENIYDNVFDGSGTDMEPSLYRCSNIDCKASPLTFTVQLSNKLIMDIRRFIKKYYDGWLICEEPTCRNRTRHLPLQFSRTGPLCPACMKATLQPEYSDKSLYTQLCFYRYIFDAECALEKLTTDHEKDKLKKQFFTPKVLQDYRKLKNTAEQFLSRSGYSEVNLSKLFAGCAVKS
The assay is described as follows: Inhibition of human DNA polymerase alpha.

The target of the next assay is DNA polymerase beta (Homo sapiens, UniProt P06746). The assay is described as follows: Inhibition of human DNA polymerase beta.
The test system of the next assay is Dengue virus. Description: Irreversible inhibition of Dengue virus recombinant […] RNA dependent RNA polymerase under ultraviolet light irradiation.

pIC50: −log10 of the molar value. The source made the active and inactive calls. The calls are words filed in the database; no cut-off is given here.

The values below come from ChEMBL document CHEMBL1154753, “N-sulfonylanthranilic acid derivatives as allosteric inhibitors of dengue viral RNA-dependent RNA polymerase” (J Med Chem, 2009).

The pIC50 is −log10 of the IC50, conventionally taken in molar units.

With `O=C(O)c1ccc(Cl)cc1NS(=O)(=O)c1cccc(-c2cnn(Cc3ccccc3)c2)c1`, the pIC50 in assay [1] was 6.11.

Regarding `Cn1cc(-c2cccc(S(=O)(=O)Nc3ccccc3C(=O)O)c2)cn1`, the pIC50 in assay [1] is under 4.70.

As to `O=C(O)c1ccc(F)cc1NS(=O)(=O)c1cccc(-c2cnn(Cc3ccccc3)c2)c1`, the pIC50 was 6.43 in assay [1], under 4.70 in assay [2], under 4.70 in assay [3] and under 4.70 on DNA polymerase beta.

Regarding `CC(C)CCn1cc(-c2cccc(S(=O)(=O)Nc3ccccc3C(=O)O)c2)cn1`, in assay [1], the pIC50 is 5.17.

In the case of `NC(=O)c1ccccc1NS(=O)(=O)c1cccc(-c2cnn(Cc3ccccc3)c2)c1`, the pIC50 in assay [1] is under 4.70.

With `O=C(O)c1ccc(NS(=O)(=O)c2cccc(-c3cnn(Cc4ccccc4)c3)c2)cc1`, the pIC50 in assay [1] was under 4.70.

As for `COC(=O)c1ccccc1NS(=O)(=O)c1cccc(-c2cnn(Cc3ccccc3)c2)c1`, the pIC50 in assay [1] was under 4.70.

As to `O=C(O)c1cccc(NS(=O)(=O)c2cccc(-c3cnn(Cc4ccccc4)c3)c2)c1`, in assay [1], the negative-log IC50 (pIC50) was under 4.70.

As to `COc1ccc(C(=O)O)c(NS(=O)(=O)c2cccc(-c3cnn(Cc4ccccc4)c3)c2)c1`, in assay [1], the pIC50 was 5.00.

In the case of `O=C(O)c1c(Cl)cccc1NS(=O)(=O)c1cccc(-c2cnn(Cc3ccccc3)c2)c1`, in assay [1], the pIC50 is under 4.70.

`O=C(Nc1cccc(Cn2cc(-c3cccc(S(=O)(=O)Nc4ccccc4C(=O)O)c3)cn2)c1)c1ccc(C(=O)c2ccccc2)cc1`: the pIC50 in assay [1] is 5.82. Also, in the assay with Dengue virus, the result was Active.

Regarding `COc1cc(NS(=O)(=O)c2cccc(-c3cnn(Cc4ccccc4)c3)c2)c(C(=O)O)cc1OC`, in assay [1], the pIC50 was under 4.70.

Consider `O=C(O)c1ccccc1NS(=O)(=O)c1cccc(-c2cnn(Cc3ccccc3)c2)c1`, for which the pIC50 was 6.15 in assay [1], under 4.70 in assay [2], under 4.70 in assay [3] and under 4.70 against DNA polymerase beta.

`O=C(O)c1ccccc1NS(=O)(=O)c1cccc(-c2cn[nH]c2)c1`: the pIC50 in assay [1] was under 4.70.

Consider `O=S(=O)(Nc1ccccc1)c1cccc(-c2cnn(Cc3ccccc3)c2)c1`, for which the pIC50 in assay [1] was under 4.70.

Consider `O=C(O)c1cc(Cl)ccc1NS(=O)(=O)c1cccc(-c2cnn(Cc3ccccc3)c2)c1`, for which the pIC50 in assay [1] is 5.59.

Turning to `CC(C)Cn1cc(-c2cccc(S(=O)(=O)Nc3ccccc3C(=O)O)c2)cn1`, the pIC50 in assay [1] is under 4.70.

For the molecule `O=C(O)c1ccccc1NS(=O)(=O)c1cccc(-c2cnn(Cc3ccc4ccccc4c3)c2)c1`, the pIC50 in assay [1] is 6.43.

As to `O=C(O)c1ccccc1NS(=O)(=O)c1cccc(-c2cnn(CCN3CCOCC3)c2)c1`, the pIC50 in assay [1] is under 4.70.

For `CC1=NN(c2cccc(S(=O)(=O)Nc3ccccc3C(=O)O)c2)C(=O)C1`, the pIC50 in assay [1] is 5.14.

Consider `O=C(O)c1ccc(F)cc1NS(=O)(=O)c1cccc(-c2cnn(Cc3ccc4ccccc4c3)c2)c1`, for which the pIC50 is 6.59 in assay [1], under 4.70 in assay [2], under 4.70 in assay [3] and under 4.70 at DNA polymerase beta.

Take `O=C(O)c1cccc(Cl)c1NS(=O)(=O)c1cccc(-c2cnn(Cc3ccccc3)c2)c1`: the pIC50 in assay [1] is 4.74.
